For series [1], the species on record is Homo sapiens. Description: Relative potency was determined in vitro in paratized human whole blood against chloroquine sensitive (D-6) strain of Plasmodium falciparum in University of mississippi using parasite lactate dehydrogenase assay. The series is classed as functional. The method, boiled down: (§1)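 P. falciparum W-2 and D-6 tested at University of Mississippi by Makler parasite lactate dehydrogenase assay: pLDH reduces APAD to APADH (human RBC LDH does so only slowly); APADH detected colorimetrically via nitroblue tetrazolium reduction to blue formazan. Relative potencies derived as for the Walter Reed assay.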

For series [2], the species on record is Homo sapiens. In words: Relative potency was determined in vitro in paratized human whole blood against […]strain of Plasmodium falciparum in University of mississippi using parasite lactate dehydrogenase assay. The series is classed as functional. An outline of the steps: as §1
Series [3] is described as follows: Partition coefficient (logP). The format is physicochemical. The settings on record: octanol/water. The method, boiled down: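 log P measured by literature procedures using standard values, also calculated with CLOGP; UV detection at 330 nm for ketone standards and 216 nm for artemisinin derivatives; samples run in triplicate.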
Series [4] concerns Plasmodium falciparum. Description: Relative potency was determined in vitro in paratized human whole blood against drug resistant strain of Plasmodium falciparum strain-Indochina(W-2).
For series [5], the system named is Plasmodium falciparum. In words: Relative potency was determined in vitro in paratized human whole blood against drug resistant strain of Plasmodium falciparum strain-Sierra Leone(D-6).
For series [6], the species on record is Homo sapiens. Description: Relative potency was determined in vitro in paratized human whole blood against […]strain of Plasmodium falciparum in WR(Walter Reed) army institute of research. The series is classed as functional.

As a reminder, the logP is a log measure of how a compound divides between an organic and an aqueous phase. Lower therefore signals lower lipophilicity. As for `CC(C)CN1C(=O)C[C@@H]2CC[C@@H](C)[C@@H]3CC[C@@]4(C)OO[C@@]23C1O4` (stereo partly drawn), the Relative potency is reported as 155% in the series filed under Homo sapiens [1]; 227% in the series listed under Homo sapiens [2]; 105% in the series on Plasmodium falciparum [4]; 145% in the series with Plasmodium falciparum [5]; 105% in the series filed under Homo sapiens [6]. The logP in series [3] came to 3.01.

Turning to `C[C@@H]1CC[C@H]2CC(=O)N(Cc3ccc(Cl)cc3)C3O[C@@]4(C)CC[C@@H]1[C@]32OO4` (stereo partly drawn), the Relative potency came to 128% in the series listed under Homo sapiens [1]; 311% in the series filed under Homo sapiens [2]; 69% in the series with Plasmodium falciparum [4]; 111% in the series with Plasmodium falciparum [5]; 69% in the series listed under Homo sapiens [6]. Also, the log partition coefficient (logP) in series [3] amounted to 3.96.

In series [3], `CCCCCN1C(=O)C[C@@H]2CC[C@@H](C)[C@@H]3CC[C@@]4(C)OO[C@@]23C1O4` (stereo partly drawn) displayed a logP of 3.67. Besides, the Relative potency in the series on Plasmodium falciparum [4] was found to be 63%; with Plasmodium falciparum [5], 110%.

`C[C@@H]1CC[C@H]2CC(=O)N(C)C3O[C@@]4(C)CC[C@@H]1[C@]32OO4` (stereo partly drawn) came in with a logP in series [3] of 1.55. Also, the Relative potency in the series on Plasmodium falciparum [4] worked out at 500%; in the series on Plasmodium falciparum [5] it was 213%.

On to `C[C@@H]1CC[C@H]2CC(=O)N(CCCCCC(=O)O)C3O[C@@]4(C)CC[C@@H]1[C@]32OO4` (stereo partly drawn), for which the Relative potency with Plasmodium falciparum [4] is 2%; in the series with Plasmodium falciparum [5] it was 12%.

With `C[C@@H]1CC[C@H]2CC(=O)N(CC(=O)O)C3O[C@@]4(C)CC[C@@H]1[C@]32OO4` (stereo partly drawn), the logP in series [3] turned out to be 1.69. In the series with Plasmodium falciparum [5], this compound yielded a Relative potency of 6%.

With `C[C@@H]1CC[C@H]2[C@@H](C)C(=O)O[C@@H]3O[C@@]4(C)CC[C@@H]1[C@]32OO4` [ARTEMISININ], the Relative potency in the series on Plasmodium falciparum [4] and in the series on Plasmodium falciparum [5] was 100% in each case.

As to `C[C@@H]1CC[C@H]2CC(=O)N(CCc3ccccc3)C3O[C@@]4(C)CC[C@@H]1[C@]32OO4` (stereo partly drawn), the Relative potency in the series filed under Homo sapiens [1] is given as 187%; in the series filed under Homo sapiens [2], 204%; in the series on Plasmodium falciparum [4], 143%; with Plasmodium falciparum [5], 197%; in the series listed under Homo sapiens [6] it was 143%. In series [3], this compound returned a logP of 3.5.

Turning to `C[C@@H]1CC[C@H]2CC(=O)N(Cc3ccccc3)C3O[C@@]4(C)CC[C@@H]1[C@]32OO4` (stereo partly drawn), the Relative potency was 146% in the series filed under Homo sapiens [1]; 252% in the series listed under Homo sapiens [2]; 217% in the series with Plasmodium falciparum [4]; 189% in the series on Plasmodium falciparum [5]; 217% in the series filed under Homo sapiens [6].

As to `C[C@@H]1CC[C@H]2CC(=O)N(CCCc3ccccc3)C3O[C@@]4(C)CC[C@@H]1[C@]32OO4` (stereo partly drawn), the Relative potency in the series listed under Homo sapiens [1] came to 147%; in the series listed under Homo sapiens [2], 281%; in the series on Plasmodium falciparum [4], 105%; in the series on Plasmodium falciparum [5] it was 205%; in the series filed under Homo sapiens [6], 105%. Further, the logP in series [3] amounted to 4.03.

`CCCN1C(=O)C[C@@H]2CC[C@@H](C)[C@@H]3CC[C@@]4(C)OO[C@@]23C1O4` (stereo partly drawn): in series [3], the logP is 2.61. In addition, the results for the Relative potency in the series with Plasmodium falciparum [4] and in the series on Plasmodium falciparum [5] were 111% and 75%, respectively.

Compound `C[C@@H]1CC[C@H]2CC(=O)N(CCN(C)C)C3O[C@@]4(C)CC[C@@H]1[C@]32OO4` (stereo partly drawn) registered a Relative potency in the series on Plasmodium falciparum [5] of 37%.

In series [3], `CC(C)CCN1C(=O)C[C@@H]2CC[C@@H](C)[C@@H]3CC[C@@]4(C)OO[C@@]23C1O4` (stereo partly drawn) displayed a logP of 3.54. The Relative potency worked out at 92% in the series with Plasmodium falciparum [4] and 149% in the series with Plasmodium falciparum [5].
